Results: article PMC7086808 (Archives of Virology, 2009)

Columns and labels:
[1] = test system: Coxsackie virus B5 (CVB5); experiment: MTT/CPE antiviral assay, compound treatment after virus infection; assay type: cell-based; conditions: for IC50: Enterovirus B
Procedure, shortened: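 Confluent HEp-2 monolayers infected with CVB5 at 100 TCID50/0.1 ml for 1 h, washed with PBS, then overlaid with twofold serial dilutions in 2% serum test medium, dosed daily. CPE scored by light microscopy and quantified by MTT (OD 540/690 nm). IC50 derived, TI = CC50/IC50; mean ± SD from three independent experiments.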

CVB5 RNA = experiment: Semi-quantitative detection of viral RNA by RT-PCR; assay type: cell-based, Coxsackie virus B5; conditions: cells treated after infection with 0.3-40 μg/ml
[2] = test system: Coxsackie virus B5 (CVB5); experiment: Virucidal assay; assay type: cell-based; conditions: Enterovirus B, B5|CVB5, HEp-2, 1 h
Procedure, shortened: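 CVB5 suspension mixed with twofold serial dilutions (0.5 to 20 μg/ml) for 1 h at 37°C, then added to confluent HEp-2 cells for 1 h. Inoculum removed, cells rinsed with PBS and incubated in test medium. CPE scored by microscopy and MTT; IC50 derived as mean ± SD of three independent experiments.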

rats = conditions: single-dose oral administration; cited from earlier work
[3] = test system: Coxsackie virus B5 (CVB5); experiment: MTT/CPE antiviral assay, compound treatment before virus infection; assay type: cell-based
Procedure, shortened: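 HEp-2 cells pretreated with twofold serial dilutions in MEM for 24 h at 37°C, 5% CO2. Compound then removed and cells washed twice with PBS before challenge with 100 TCID50/0.1 ml CVB5 for 1 h. After two more washes, cells kept in test medium until CPE appeared; scored microscopically and by MTT. IC50 and TI (CC50/IC50); mean ± SD of three experiments.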

MTT cytotoxicity assay = assay type: cell-based; conditions: human, HEp-2 cells (uninfected)
Procedure, shortened: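 HEp-2 cells seeded at 2 × 10⁴/well and grown to subconfluence, then given serial twofold dilutions in test medium with 2% serum; four uninfected wells per dilution; compound re-added daily; controls had 0.05% DMSO. Read-out: MTT (5 mg/ml in PBS, 4 h), formazan dissolved in DMSO, OD at 540/690 nm. Expressed as % of untreated; CC50 derived; dilutions in triplicate.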

[4] = Storage stability of compound preparations; assay type: physicochemical; conditions: DMSO/test medium preparations; freezing and short-term storage (1 month at 4°C)
[5] = test system: Coxsackie virus B5 (CVB5); experiment: Coxsackie virus B5 infection in mice; assay type: in vivo, BALB/c mice; conditions: for mean virus yield of hearts: plaque assay
guinea pigs = conditions: single-dose oral administration; cited from earlier work
mice = conditions: single-dose oral administration; cited from earlier work
animals = conditions: cited from earlier work
[6] = cited from earlier work

CCOC(=O)c1c(CSc2ccccc2)n(C)c2cc(Br)c(O)c(CN(C)C)c12.Cl.O [Arbidol, ethyl-6-bromo-4-[(dimethylamino)-methyl]-5-hydroxy-1-methyl-2-[(phenylthio)methyl]-indole-3-carboxylate hydrochloride monohydrate]
IC50 ([1]; B5|CVB5, HEp-2): 6.62 ± 1.1 µg/mL
IC50 ([1]; B5|CVB5, read-out: 50% inhibitory concentration (IC50), CPE of CVB5): 2.66 to 6.62 µg/mL
TI (CC50/IC50) ([1]; drug added after infection, HEp-2 cells): 12.45
ratio of CVB5 RNA to β-actin (RT-PCR) (CVB5 RNA): decreased with increasing dose
IC50 [2]: 2.66 ± 0.4 µg/mL
LD50 (50% lethal dose) (rats): 3,000 mg/kg
IC50 ([3]; Enterovirus B, B5|CVB5, HEp-2): 30.3 ± 1.6 µg/mL
TI (CC50/IC50) ([3]; drug added before infection, HEp-2 cells): 2.7
CC50 (MTT cytotoxicity assay): 82.1 µg/mL
efficacy of preparations upon storage [4]: did not appear to change
lung index vs viral control group ([5]; 25 mg/kg body weight/day p.o.): significantly lower
mean virus yield of hearts ([5]; 25 mg/kg body weight/day p.o. for 6 days): 10^3 viral plaques/heart
survival by day 30 ([5]; 25 mg/kg body weight/day p.o., eight mice per group): half of them had survived
clinical observations during the 30-day period ([5]; 50 mg/kg body weight/day p.o.): did not show abnormalities
lung index vs normal group ([5]; 50 mg/kg body weight/day p.o.): no significant difference
lung index vs viral control group ([5]; 50 mg/kg body weight/day p.o.): significantly lower
mean virus yield of hearts ([5]; 50 mg/kg body weight/day p.o. for 6 days): 10^2 viral plaques/heart
survival rate ([5]; 50 mg/kg body weight/day p.o. once a day for 6 days): significantly enhanced
body weight ([5]; 50 mg/kg body weight/day p.o., 30-day period): slight weight loss
LD50 (50% lethal dose) (guinea pigs): 4,000 mg/kg
LD50 (50% lethal dose) (mice): 687 mg/kg
pathologic changes on long-term intake (animals; animals, clinical, hematological, biochemical, pathological data): did not show pathologic changes
mutagenic or teratogenic activity (animals; at therapeutic doses): no mutagenic or teratogenic activity
half-life in cultured cells [6]: about 18 h
